Results on six compounds are retold here after paper PMC8341878 (RSC Chemical Biology, 2020).

Test [1] addresses ^EcSC (E. coli sliding clamp, DnaN) (Escherichia coli, UniProt P0A988). In words: ITC, peptide interaction with E. coli sliding clamp. Type of test: binding. Summed up: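 Recombinant His-tagged E. coli DnaN was expressed in BL21(DE3) pLys (IPTG 0.1 mM, 28 °C overnight), purified by Ni-NTA then Source Q, and exchanged into 10 mM Hepes pH 7.4, 0.15 M NaCl, 3 mM EDTA. Peptide (100 to 400 μM) was injected stepwise into 20 or 30 μM clamp at 30 °C. Peptide-into-buffer controls were subtracted. Each titration was run at least twice; mean ± sd.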
On the technique in general: Isothermal titration calorimetry measures the heat released or taken up as one component is titrated into another.

The test system of the next test is E. coli D22 strain. Put plainly: Microdilution broth assay. Type of test: cell-based, Escherichia coli. Summed up:
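E. coli D22 was grown in Mueller Hinton broth to OD600 0.6–0.8, then diluted so wells held about 2 to 5 × 10^5 cfu per mL with serially diluted peptide in MH broth. Plates were read at 620 nm after 18–24 h at 37 °C. MIC was the lowest concentration with no turbidity increase. For MBC, wells were plated on LB agar; ≥99.9% kill versus inoculum. Duplicates, ≥2 independent experiments.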

A further test concerns Mycobacterium smegmatis. Particulars: cited from earlier work.
Where [2] appears, read: E. coli D22, decrease of at least 99.9% of cell viability vs inoculum, minimum of 2 independent biological replicates.

Converted amounts (≈) assume the structure as drawn. “And” between values parts separate entries of the source, which are not always exact repeats. Identical values can stand only once. Peptide text beside a SMILES is read from it.

Chain of ^EcSC (E. coli sliding clamp, DnaN) (P0A988 whole entry): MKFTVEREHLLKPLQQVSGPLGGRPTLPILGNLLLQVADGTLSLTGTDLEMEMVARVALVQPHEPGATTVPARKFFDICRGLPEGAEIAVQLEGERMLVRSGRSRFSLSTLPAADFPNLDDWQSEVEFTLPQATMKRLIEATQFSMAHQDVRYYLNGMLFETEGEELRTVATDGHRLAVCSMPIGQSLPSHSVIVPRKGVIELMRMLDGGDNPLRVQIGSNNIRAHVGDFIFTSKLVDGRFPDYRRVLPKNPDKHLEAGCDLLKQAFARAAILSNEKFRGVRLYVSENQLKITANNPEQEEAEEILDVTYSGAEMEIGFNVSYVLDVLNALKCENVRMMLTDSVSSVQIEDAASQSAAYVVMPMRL

One may read the MBC as the lowest tested concentration that kills the bacteria rather than only halting them. `CC[C@H](C)[C@H](NC(=O)[C@@H](CCCNC(=N)N)NC(=O)[C@H](CCCNC(=N)N)NC(=O)[C@@H]1CCCN1C(=O)[C@@H]1CCCN1C(=O)[C@H](CCCNC(=N)N)NC(=O)[C@@H]1CCCN1C(=O)[C@H](CCCNC(=N)N)NC(=O)[C@@H]1CCCN1C(=O)[C@H](CC(C)C)NC(=O)[C@H](Cc1ccc(O)cc1)NC(=O)[C@@H]1CCCN1C(=O)[C@@H]1CCCN1C(=O)[C@H](CCCCN)NC(=O)[C@H](CC(=O)O)NC(=O)[C@@H](N)C(C)C)C(=O)N[C@@H](Cc1ccc(O)cc1)C(=O)N[C@@H](CC(N)=O)C(=O)N[C@H](CCCNC(=N)N)C(N)=O` [Onc112] (HELM PEPTIDE1{V.D.K.P.P.Y.L.P.R.P.R.P.P.R.[dR].I.Y.N.[dR].[am]}$$$$V2.0): the “K D” value in test [1] (ITC at 30 °C, R1 buffer 10 mM Hepes pH 7.4, 0.15 M NaCl, 3 mM EDTA, peptide 100-400 μM into SC 20 or 30 μM, means ± sd of at least 2 independent experiments, ni = no specific interaction) is reported as “ni”. In the test with E. coli D22 strain (setting [2]), this compound gave an MBC of 1 µg/mL (≈ 0.418 µM). As a reminder, the Kd is the free concentration of one partner at which half of the binding sites on the other are occupied at equilibrium, for simple one-to-one binding. A high value points to weaker binding. `CC[C@H](C)[C@H](NC(=O)[C@@H](CCCNC(=N)N)NC(=O)[C@H](CCCNC(=N)N)NC(=O)[C@@H]1CCCN1C(=O)[C@@H]1CCCN1C(=O)[C@H](CCCNC(=N)N)NC(=O)[C@@H]1CCCN1C(=O)[C@H](CCCNC(=N)N)NC(=O)[C@@H]1CCCN1C(=O)[C@H](CC(C)C)NC(=O)[C@H](Cc1ccc(O)cc1)NC(=O)[C@@H]1CCCN1C(=O)[C@@H]1CCCN1C(=O)[C@H](CCCCN)NC(=O)[C@H](CC(=O)O)NC(=O)[C@@H](N)C(C)C)C(=O)N[C@@H](Cc1ccc(O)cc1)C(=O)N[C@@H](CC(N)=O)C(=O)N[C@H](CCCNC(=N)N)C(=O)N[C@@H](CC(N)=O)C(=O)NCC(=O)N1CCC[C@H]1C(=O)N[C@@H](CCCNC(=N)N)C(=O)N[C@@H](CCC(N)=O)C(=O)N[C@@H](CC1CCCCC1)C(=O)N[C@@H](CC(=O)O)C(=O)N[C@@H](CC(C)C)C(=O)N[C@@H](Cc1ccccc1)C(=O)O` [Onc112-P7] (HELM PEPTIDE1{V.D.K.P.P.Y.L.P.R.P.R.P.P.R.[dR].I.Y.N.[dR].N.G.P.R.Q.[Cha].D.L.F}$$$$V2.0): in test [1] (SD), the affinity, expressed as Kd, was 200 ± 0.1 nM. Further, the minimum bactericidal concentration (MBC) with E. coli D22 strain (setting [2]) was 2 µg/mL (≈ 0.576 µM).

In the test with E. coli D22 strain (setting [2]), `CC[C@H](C)[C@H](NC(=O)[C@@H]1CCCN1C(=O)[C@H](CCCNC(=N)N)NC(=O)[C@@H]1CCCN1C(=O)[C@@H]1CCCN1C(=O)[C@@H](NC(=O)[C@@H]1CCCN1C(=O)[C@H](CCCNC(=N)N)NC(=O)[C@@H]1CCCN1C(=O)[C@H](CC(C)C)NC(=O)[C@H](Cc1ccc(O)cc1)NC(=O)[C@H](CO)NC(=O)CNC(=O)[C@H](CCCCN)NC(=O)[C@H](CC(=O)O)NC(=O)[C@@H](N)C(C)C)[C@@H](C)O)C(=O)N[C@@H](Cc1ccc(O)cc1)C(=O)N[C@@H](CC(N)=O)C(=O)N[C@@H](CCCNC(=N)N)C(=O)N[C@@H](CC(N)=O)C(=O)NCC(=O)N1CCC[C@H]1C(=O)N[C@@H](CCCNC(=N)N)C(=O)N[C@@H](CCC(N)=O)C(=O)N[C@@H](CC1CCCCC1)C(=O)N[C@@H](CC(=O)O)C(=O)N[C@@H](CC(C)C)C(=O)N[C@@H](Cc1ccccc1)C(=O)O` [Py-P7] (HELM PEPTIDE1{V.D.K.G.S.Y.L.P.R.P.T.P.P.R.P.I.Y.N.R.N.G.P.R.Q.[Cha].D.L.F}$$$$V2.0) had an MBC of 8 µg/mL (≈ 2.42 µM). Usually MIC stands for the least concentration at which growth counts as inhibited. Higher therefore signals weaker potency. Turning to `CC1(C)S[C@@H]2[C@H](NC(=O)[C@H](N)c3ccccc3)C(=O)N2[C@H]1C(=O)O` [Ampicillin], in the test on E. coli D22 strain (Escherichia coli, D22STRAIN), the MBC is 16 µg/mL (≈ 45.8 µM); the MIC is 22.9 µM to 45.8 µM and 8 µg/mL to 16 µg/mL. For the compound `CN(C)[C@@H]1C(O)=C(C(N)=O)C(=O)[C@@]2(O)C(O)=C3C(=O)c4c(O)cccc4[C@@](C)(O)[C@H]3C[C@@H]12` [Tetracycline], in the test on E. coli D22 strain (Escherichia coli, D22STRAIN), the MBC was 0.5 µg/mL (≈ 1.13 µM); the minimum inhibitory concentration (MIC) is 0.56 µM to 1.12 µM and 0.25 µg/mL to 0.5 µg/mL. Regarding griselimycin, in the test on Mycobacterium smegmatis, the frequency of resistance is 5 × 10^−10.
